Source: PubChem BioAssay
TRPC6 inh: mouse TRPC6 channel inhibitors, primary screen, cell-based, HEK293, membrane potential dye; Short transient receptor potential channel 6 (Mus musculus), Q61143; ACh-evoked depolarization; active compounds read low; AID 2553, 2010; hit rate 1.1% among 310,000; B-score at 10 µM;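 active = B-score under library mean minus 3 SD, initial fluorescence not abnormally high, positive integrated signal ratio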;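 also: B-score derived from integrated fluorescence ratio over the kinetic read; more negative B-score means stronger inhibition of depolarization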
TRPC6 activator: mouse TRPC6 channel activators, primary screen, cell-based, HEK293, membrane potential dye. AID 2550, 2010. HEK293-TRPC6 membrane potential dye fluorescence; active compounds read high. hit rate 0.13% among 310,000. B-score at 10 µM. Short transient receptor potential channel 6 (Mus musculus), Q61143;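 active = B-score of the integrated fluorescence ratio above library mean plus 3 SD, and starting fluorescence ratio within library mean plus 5 SD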;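 also: higher score means more depolarization so channel activation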
TRPC4 act: activators of mouse TRPC4 channel, primary screen, Fluo4 calcium, HEK293 TRPC4beta/mu-opioid cells | Fluo4 calcium fluorescence; active compounds read high | B-score at 10 µM | AID 2237, 2010 | hit rate 0.49% among 310,000;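 active = B-score above 5 SD of library B-scores, and initial fluorescence ratio not above library mean plus 5 SD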;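 also: positive B-score marks a calcium rise read as TRPC4 activation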
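Material: TRPC4beta and mu-opioid receptor HEK293 stable cells | Incubation: 45 min room-temperature Fluo4 loading, 110 s read | Detection: Kinetic Fluo4 calcium fluorescence | Measure: Integrated baseline-normalised fluorescence ratio, converted to per-well B score | Benchmarks: Low control buffer alone, high control maximal DAMGO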
TRPC4 potent: positive allosteric modulators of TRPC4, primary screen, cell-based, mouse TRPC4beta, HEK293 mu-opioid, Fluo-4 calcium. Short transient receptor potential channel 4 (Mus musculus), Q9QUQ5. DAMGO EC20, Fluo-4 Ca2+ flux; active compounds read high. B-score at 10 µM. hit rate 0.42% among 310,000. AID 2227, 2009;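 active = B-score of calcium response area above 5 SD of library B-scores, with initial fluorescence ratio within 5 SD of library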;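 also: B-score of integrated fluorescence ratio over time as area under calcium response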
TRPC4 inh: inhibitors of mouse TRPC4 channel, primary screen, Fluo4 calcium, HEK293 TRPC4beta/mu-opioid cells; B-score at 10 µM; AID 2247, 2010; Short transient receptor potential channel 4 (Mus musculus), Q9QUQ5; hit rate 0.39% among 300,000; DAMGO-evoked Fluo4 calcium flux; active compounds read low;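 active = B-score over 3 SD under the library average, no early fluorescence shift, positive overall ratio signal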
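System: stable TRPC4beta/mu-opioid receptor HEK293 cells; Dosing: single-point compound dosing; Measured by: Fluo4 Ca2+ flux fluorescence; Read-out basis: per-well B score of integrated baseline-normalized Fluo4 ratio.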
The depositor's hits bear a star; i = inactive. Shown are actives, neighbours in structure and some others; about 2.3% of the full set was active somewhere.

SMILES	TRPC6 inh	TRPC6 activator	TRPC4 act	TRPC4 potent	TRPC4 inh
NCCc1nc(-c2ccccc2)cs1	i	i	116*	i	i
CCOC(=O)C1(CCc2ccccc2)CCN(Cc2nccn2CC)CC1	i	i	i	i	i
CN(C)c1cc[n+](Cc2c(Cl)cccc2Cl)cc1	i	i	i	i	i
Cc1sc2ncnc(NCC(c3ccco3)N(C)C)c2c1C (configuration not stated)	i	i	188*	i	i
CC[n+]1c(/C=C/c2ccc(N(C)C)cc2)ccc2ccccc21	i	i	i	i	i
CN(CCC(=O)Nc1ccc(Cl)cc1)Cc1ccccc1	i	i	126*	i	i
O=C(C1CCC1)N1CCN(c2ccc(Cl)cc2)CC1	i	i	i	i	i
CC1(C(=O)OCc2cc(=O)n3cc(Br)ccc3n2)CC1(Cl)Cl (configuration not stated)	i	i	i	15*	i
c1ccc2cc(OCCCn3ccnc3)ccc2c1	i	i	53*	11*	i
Nc1nc(Cl)nc2c1ncn2[C@@H]1O[C@H](CO)[C@@H](O)[C@H]1O	i	i	50*	i	i
COc1ccccc1C(=O)NNC(=S)NC(=O)c1cc(OC)c(OC)c(OC)c1	i	i	62*	i	i
Cn1cccc1/C=C1\Cc2ccccc2C1=O	i	i	i	i	i
O=C(CN1CCN(Cc2cccc3ccccc23)CC1)NCCc1ccccc1	i	i	i	i	i
CCCn1nnnc1NCc1ccc(C(C)C)cc1	i	i	i	i	i
CCOP(=O)(OCC)c1nc(-c2ccc(Cl)cc2Cl)oc1N1CCCCC1	i	i	i	19*	i
CCC(=O)N1CCc2cc(S(=O)(=O)NCCN3CCCCC3CC)ccc21 (configuration not stated)	i	i	i	i	-9*
CCNS(=O)(=O)c1ccc(Br)c(OC)c1	i	i	i	i	-6*
O=C(Nc1ccccc1N1CCN(C(=O)c2ccccc2)CC1)c1ccc(Br)o1	i	i	i	i	-7*
O=C(CCN1C(=O)C2CC=CCC2C1=O)Nc1cccc(Cl)c1 (configuration not stated)	i	i	i	i	i
CCc1cccc(NC(=O)CS(=O)Cc2nc(-c3ccc(C)cc3)oc2C)c1 (configuration not stated)	i	i	i	i	i
CCC(C)NC(=O)C(CCSC)NC(=O)c1ccccc1 (configuration not stated)	i	i	i	i	i
Cc1ccccc1C(=O)NNC(=S)NC(=O)COc1ccccc1	i	i	177*	i	i
O=C(O)Cc1cn(-c2ccccc2)nc1-c1ccccc1	i	i	i	i	i
Cc1ccc2cc(CN(CCN3CCOCC3)Cc3nnnn3Cc3ccco3)c(=O)[nH]c2c1C	i	i	i	i	i
N#CC(C#N)=Cc1cccn1-c1ccc(C(=O)O)cc1	i	i	i	i	i
SMILES	TRPC6 inh	TRPC6 activator	TRPC4 act	TRPC4 potent	TRPC4 inh
Cc1ccc(SCCCCN2CCOCC2)cc1	i	i	i	i	i
CCCN1C(=O)c2[nH]nc(-c3cc(Cl)c(C)cc3O)c2C1c1ccc(O)c(OC)c1 (configuration not stated)	i	i	i	11*	i
COC(=O)C1C(c2ccccc2)C(C(=O)N2CCN(C)CC2)C1c1ccccc1 (configuration not stated)	i	i	64*	i	i
Cc1ccc(N2C(=O)N(CC(=O)Nc3ccc(C)c(C)c3[N+](=O)[O-])C(=O)C2C)cc1 (configuration not stated)	i	i	i	i	i
CCOC(=O)C(C(=O)Nc1ccccc1)C1CCCCC1 (configuration not stated)	i	i	i	i	i
Cc1ccccc1CN1C(=O)[C@H]2Cc3c([nH]c4ccccc34)C(C)(C)N2C1=O	i	i	i	i	i
Cc1ccc(C(=O)Nc2ccc(F)cc2)cc1NC1=NC2CS(=O)(=O)CC2S1 (configuration not stated)	i	i	i	i	i
COc1ccc(OCC(O)CNC2CCCC2)cc1 (configuration not stated)	i	i	i	i	i
COC(=O)c1cc([N+](=O)[O-])ccc1N1CCN(Cc2ccccc2)CC1	i	i	i	11*	i
CCOC(=O)C1CCCN(CCC(=O)Nc2cc(OC)ccc2OC)C1 (configuration not stated)	i	i	i	i	i
O=Cc1[nH]c2ccccc2c1N(C(=O)CCl)c1ccc([N+](=O)[O-])cc1	i	i	45*	i	i
O=C(CC1S/C(=N\S(=O)(=O)c2ccccc2)N(c2ccccc2)C1=O)Nc1ccc(F)cc1 (configuration not stated)	i	i	i	10*	i
Cc1cc(-c2nn(-c3ccccc3F)cc2CNCCc2cnc[nH]2)c(C)s1	i	i	125*	i	i
Cc1sc2ncnc(NCC(C)(C)N3CCOCC3)c2c1C	i	i	162*	i	i
COc1ccc(OC(C)C(=O)N(C)Cc2nc(-c3cccc(C)c3)no2)cc1 (configuration not stated)	i	i	i	i	i
O=[N+]([O-])c1ccc(-c2nn(-c3ccccc3)cc2/C=N/n2c(-c3ccncc3)n[nH]c2=S)cc1	i	i	i	i	i
COc1cc(OC)cc(C(=O)NCCCCc2ccccc2)c1	i	i	i	i	i
CCC(C)(C)NC(=O)C(c1cccc(OC)c1)N(C(=O)CNC(=O)c1cccs1)c1cccnc1 (configuration not stated)	i	i	i	i	i
O=C(COc1ccc(F)cc1)c1c(O)cc(O)cc1O	i	i	i	i	-6*
COc1cc(NC(=O)c2cc(C)no2)cc(OC)c1OC	i	i	i	i	i
CCCOc1ccc(NC(=O)CC2C(=O)N(CC)C(=S)N2CCCN2CCN(Cc3ccccc3)CC2)cc1 (configuration not stated)	i	i	i	10*	i
O=C(Nc1ccccn1)c1cc(-c2cccc(Cl)c2)nc2ccccc12	i	i	i	i	i
CN(C)C(CNC(=O)c1oc2ccccc2c1CSc1ncn[nH]1)c1ccco1 (configuration not stated)	i	i	i	i	-7*
Cc1ccc(C)c2nc(Cl)c(C3NC(=O)c4ccccc4N3)cc12 (configuration not stated)	i	i	i	15*	i
Oc1cccc(Nc2nc(NCC3CCCO3)c3ccccc3n2)c1 (configuration not stated)	i	i	i	i	i
CN1CCN(Cc2cccc(Oc3ccc(Cl)cc3)c2)CC1	i	i	i	19*	i
